# Assay outcomes: PubChem BioAssay, Johns Hopkins Ion Channel Center
# Compounds with a hit are over-represented: about 3.8% of the library has one in this group of screens.
# hERG protect: shields human hERG channel from block by proarrhythmic agents | CHO-hERG, FluxOR thallium flux, dofetilide IC70 present | activation (rescue from dofetilide block), less the hit threshold, % at 10 µM | 310,000 tested, 0.51% active;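 active = activation above the mean of controls blocked by dofetilide plus 5 SD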;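 note: thallium influx through hERG after potassium depolarization seen as dye fluorescence rise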
# KCNK3 inh: human KCNK3 channel inhibition, primary screen; CHO-KCNK3 thallium flux, FluxOR fluorescence; active compounds read low; 340,000 tested, 0.84% active; B-score at 10 µM; AID 602410; O14649;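 active = B-score under library mean minus 4 SD, starting fluorescence ratio at most library mean plus 5 SD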;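 note: more negative B-score means stronger inhibition of thallium flux through KCNK3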
# KCNK9 inh: inhibitors of human KCNK9 two-pore domain potassium channel; Q9NPC2; HEK293 KCNK9, FluxOR thallium flux fluorescence; active compounds read low; B-score at 10 µM; 310,000 tested, 1.2% active; AID 488922;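 active = ratio B-score over 3 SD below the library mean, with starting fluorescence within 5 SD of its mean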;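 note: negative B-score means less thallium flux so channel inhibition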
# KCNQ1 inh: human KCNQ1 channel inhibition; B-score at 10 µM; 310,000 tested, 1.3% active; CHO-K1 KCNQ1, FluxOR thallium flux fluorescence; active compounds read high; P51787;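 active = compounds whose thallium flux B-score, printed positive for inhibition, exceeds three library SD while starting fluorescence stays within three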;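 note: channel opened by potassium depolarization with thallium stimulus after 20 min compound exposure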
# Target sequence (P51787 whole entry, looked up): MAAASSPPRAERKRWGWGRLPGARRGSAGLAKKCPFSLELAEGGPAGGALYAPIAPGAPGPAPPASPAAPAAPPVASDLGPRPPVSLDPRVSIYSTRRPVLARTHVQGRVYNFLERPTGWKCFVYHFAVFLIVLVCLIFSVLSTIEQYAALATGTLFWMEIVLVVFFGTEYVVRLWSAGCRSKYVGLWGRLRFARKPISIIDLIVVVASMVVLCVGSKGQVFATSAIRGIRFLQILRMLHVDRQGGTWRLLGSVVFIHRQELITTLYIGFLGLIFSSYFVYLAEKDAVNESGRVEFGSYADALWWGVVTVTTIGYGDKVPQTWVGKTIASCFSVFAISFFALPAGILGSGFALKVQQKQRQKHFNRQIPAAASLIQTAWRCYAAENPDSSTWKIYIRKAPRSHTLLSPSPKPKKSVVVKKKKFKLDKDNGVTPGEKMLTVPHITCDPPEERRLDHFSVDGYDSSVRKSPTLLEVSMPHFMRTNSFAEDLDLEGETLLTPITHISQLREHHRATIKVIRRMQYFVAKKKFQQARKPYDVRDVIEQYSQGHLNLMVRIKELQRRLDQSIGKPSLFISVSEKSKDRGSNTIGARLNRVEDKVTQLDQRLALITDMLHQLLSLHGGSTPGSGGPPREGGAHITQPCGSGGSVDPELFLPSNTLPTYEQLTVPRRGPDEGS
# Kir21 inh: blocks the mouse Kir2.1 inward-rectifier potassium channel. P35561. AID 1672. HEK293-Kir2.1, FluxOR thallium flux fluorescence; active compounds read low. 310,000 tested, 0.85% active. B-score at 10 µM;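 active = fluorescence ratio B-score at or below minus 3 SD of library scores, with starting-brightness B-score within 2 SD, cut at about -4.2 in these data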;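 note: channel flux triggered by added potassium and thallium sulfate stimulus; B-score of peak minus minimum fluorescence over baseline after thallium stimulus; more negative B-score means stronger Kir2.1 block with less thallium influx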
# KCNQ1 pot: human KCNQ1 channel potentiation or activation; P51787; B-score at 10 µM; CHO-K1 KCNQ1, thallium flux FluxOR fluorescence; active compounds read high; 310,000 tested, 0.35% active;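 active = fluorescence ratio B-score, a plate-corrected score, at least three library SD, with initial intensity B-score within 5 SD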
#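 Doses: Single concentration per compound, DMSO matched to controls | Test system: KCNQ1-transfected CHO-K1 cells | Timing: 90 min dye loading and 20 min compound exposure, both at room temperature | Measured by: Kinetic FluxOR thallium fluorescence, 10-s 1-Hz baseline, 110-s post-stimulus read | Medium: Assay buffer with matched DMSO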
# * hit, by the source's call; i = inactive; / = no result given.
SMILES,hERG protect,KCNK3 inh,KCNK9 inh,KCNQ1 inh,Kir21 inh,KCNQ1 pot
Cc1c(Br)c([N+](=O)[O-])nn1CC(=O)Nc1ccc(Cc2ccncc2)cc1,-8,i,i,i,0.48,i
FC(F)(F)c1cc(-c2cccs2)nc2cc(-c3cccs3)nn12,-1,i,i,6*,0.81,i
CCCCOC(=O)C[N+](C)(C)CCOC1CC2CCC1(C)C2(C)C (stereo not drawn),-13,i,i,7*,-0.97,i
COc1ccccc1C(=O)NNC(=O)C(=O)NCc1ccccc1,10*,i,i,i,0.1,7*
CN=C1S/C(=C\c2ccc(N3CCCC3)c(F)c2)C(=O)N1C,-8,i,i,11*,-0.77,i
CC(C)C[C@H](NC(=O)[C@H](Cc1ccccc1)n1c(=O)[nH]c2ccccc2c1=O)C(=O)N1CCC[C@@H]1C(=O)O,-7,i,i,i,0.58,i
O=C(NCCN1CCN(c2cccc(Cl)c2)CC1)Nc1ccccc1,-10,i,i,i,-0.13,i
O=c1oc2cc(O)ccc2cc1S(=O)(=O)c1ccccc1,-9,i,i,i,-0.41,i
Clc1ccc(-c2nnc(-c3ccco3)o2)cc1,-5,i,i,i,-2.7,i
O=C(COc1ccc([N+](=O)[O-])cc1)NNC(=S)NC(=O)c1ccc(Br)cc1,-6,i,i,7*,0.38,i
Oc1ccccc1N1CCN(c2ccc3ccccc3n2)CC1,-7,i,i,i,0.41,i
CC(CNC(=O)COc1ccccc1)OC(=O)Nc1ccc(Cl)c(Cl)c1 (stereo not drawn),-23,i,i,i,1.4,9*
Cc1cc2c3c([nH]c2cc1S(=O)(=O)NCCCOC(C)C)CC(C)(C)CC3=O,-5,i,i,i,3.5,i
Cc1ccc(CN2CCN(/N=C/c3cccnc3)CC2)cc1,-7,i,i,i,-0.3,i
Cn1cnnc1SCC(=O)NC1CC1,/,i,/,/,/,/
COc1ccc(NC(=O)CN(C)C(=O)C2(c3ccccc3)CCCC2)cc1,/,i,/,/,/,/
O=C(O)c1cccc(S(=O)(=O)NCC2COc3ccccc3O2)c1 (stereo not drawn),/,i,/,/,/,/
C/C(=C\C(=O)c1ccncc1)Nc1ccccc1O,5.7*,i,i,i,-0.23,i
CC1CCN(CCC(=O)Nc2ccc(Br)cc2)CC1,-8,i,i,i,-4.9*,i
OCCNCc1ccc(OCc2ccc(Cl)cc2Cl)cc1,-18,i,i,i,-7.5*,i
CC(=O)c1ccc(N(CC(=O)NC2CCCCC2)C(=O)CNC(=O)c2cccs2)cc1,-4,i,i,i,0.09,i
COc1ccccc1N1CCN(C(C)C(=O)N2CC(C)OC(C)C2)CC1 (stereo not drawn),-14,i,i,i,-1.1,i
O=[N+]([O-])/C=C/c1cn(Cc2ccc(Cl)cc2)c2ccccc12,-12,i,i,i,-5.7*,i
CCOc1ccc(OCCCCOc2ccccc2C(C)=O)cc1,-16,i,i,7*,0.07,i
COc1ccccc1NC(=O)CN1C(=O)NC2(CCCc3ccccc32)C1=O (stereo not drawn),/,i,/,/,/,/
SMILES,hERG protect,KCNK3 inh,KCNK9 inh,KCNQ1 inh,Kir21 inh,KCNQ1 pot
Cc1ccc(OCC(=O)N/N=C/c2cc([N+](=O)[O-])ccc2N2CCCCC2)cc1,-6,i,-7.4*,i,1.5,i
CC1Oc2ccccc2N(CC(=O)N2CCCCCC2)C1=O (stereo not drawn),2,i,i,i,0.06,22*
CCOC(=O)CNC(=O)C1(NC(=O)CNC(=O)OCc2ccccc2)CCCC1,/,i,/,/,/,/
Cc1ccc(C(C)C)cc1OCCn1cncn1,1,i,i,i,-0.5,i
CC1CN(Cc2ccccc2)c2ccccc2NC1=S (stereo not drawn),-9,i,i,i,-4.2*,i
Cc1nn(CC(=O)NCc2ccc(OC(C)C)cc2)c(=O)c2cc(-c3ccccc3)nn12,-10,i,i,i,-0.05,i
Cc1ccc(Cl)c(OCCCCN(C)Cc2ccccc2)c1,-9,i,i,i,-9.5*,i
COc1ccccc1N=Nc1nc(-c2ccccc2)c(-c2ccccc2)[nH]1,-28,i,i,i,-0.12,i
